pIC50: −log10 of the molar value. The source made the active and inactive calls. No cut-off for these calls is given here.
Key:
[1] = molecular target: T1, P2X purinoceptor 2 (Homo sapiens, UniProt Q9UBL9); assay: Antagonist activity at human P2X2R transfected in human 1321N1 cells assessed as inhibition of ATP-induced calcium influx; format: cell-based
T1 sequence (Q9UBL9 whole entry): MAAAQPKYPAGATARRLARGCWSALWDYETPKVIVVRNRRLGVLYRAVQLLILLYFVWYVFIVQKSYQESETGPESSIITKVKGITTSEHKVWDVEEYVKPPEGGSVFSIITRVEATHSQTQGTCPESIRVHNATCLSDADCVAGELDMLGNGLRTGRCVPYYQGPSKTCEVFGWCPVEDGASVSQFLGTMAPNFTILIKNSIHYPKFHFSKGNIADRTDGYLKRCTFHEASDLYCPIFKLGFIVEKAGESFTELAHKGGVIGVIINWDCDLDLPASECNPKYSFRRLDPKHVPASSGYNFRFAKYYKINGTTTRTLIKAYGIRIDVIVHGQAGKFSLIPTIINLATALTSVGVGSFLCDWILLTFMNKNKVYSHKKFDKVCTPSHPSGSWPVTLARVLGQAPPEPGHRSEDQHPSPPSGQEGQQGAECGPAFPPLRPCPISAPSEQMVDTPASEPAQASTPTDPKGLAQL
In short: (§1)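 1321N1 astrocytoma cells stably expressing human P2X1, P2X2, P2X3 or P2X4 receptor. Calcium influx was induced by ATP at the EC80 for each subtype. Results are given as IC50 (μM) or % inhibition at the indicated concentration.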

[2] = molecular target: T2, P2X purinoceptor 7 (Homo sapiens, UniProt Q99572); assay: Antagonist activity at human P2X7R transfected in human 1321N1 cells assessed as inhibition of Bz-ATP-induced calcium influx; format: cell-based
T2 sequence (Q99572 whole entry): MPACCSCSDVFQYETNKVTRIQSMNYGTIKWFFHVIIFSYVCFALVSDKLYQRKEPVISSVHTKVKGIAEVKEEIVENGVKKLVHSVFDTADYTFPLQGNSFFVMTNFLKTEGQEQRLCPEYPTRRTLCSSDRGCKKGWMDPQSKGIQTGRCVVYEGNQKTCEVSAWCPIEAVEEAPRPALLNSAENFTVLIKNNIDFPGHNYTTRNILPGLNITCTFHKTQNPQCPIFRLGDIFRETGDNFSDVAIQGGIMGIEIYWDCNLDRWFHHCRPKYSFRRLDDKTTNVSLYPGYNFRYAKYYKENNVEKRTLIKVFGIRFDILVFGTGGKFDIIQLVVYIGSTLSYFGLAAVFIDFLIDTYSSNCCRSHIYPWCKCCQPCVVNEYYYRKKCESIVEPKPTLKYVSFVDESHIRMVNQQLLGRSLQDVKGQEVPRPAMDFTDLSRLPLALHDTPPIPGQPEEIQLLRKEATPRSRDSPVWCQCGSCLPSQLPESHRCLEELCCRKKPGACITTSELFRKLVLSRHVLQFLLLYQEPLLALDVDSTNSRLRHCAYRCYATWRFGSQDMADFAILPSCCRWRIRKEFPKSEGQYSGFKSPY

[3] = molecular target: T3, P2X purinoceptor 3 (Mus musculus, UniProt Q3UR32); assay: Antagonist activity at P2X3R in mouse TG sensory neurons assessed as inhibition of P2X3R agonist alpha,beta-meATP-induced current at -65 mV holding potential by whole cell voltage clamp method
T3 sequence (Q3UR32 whole entry): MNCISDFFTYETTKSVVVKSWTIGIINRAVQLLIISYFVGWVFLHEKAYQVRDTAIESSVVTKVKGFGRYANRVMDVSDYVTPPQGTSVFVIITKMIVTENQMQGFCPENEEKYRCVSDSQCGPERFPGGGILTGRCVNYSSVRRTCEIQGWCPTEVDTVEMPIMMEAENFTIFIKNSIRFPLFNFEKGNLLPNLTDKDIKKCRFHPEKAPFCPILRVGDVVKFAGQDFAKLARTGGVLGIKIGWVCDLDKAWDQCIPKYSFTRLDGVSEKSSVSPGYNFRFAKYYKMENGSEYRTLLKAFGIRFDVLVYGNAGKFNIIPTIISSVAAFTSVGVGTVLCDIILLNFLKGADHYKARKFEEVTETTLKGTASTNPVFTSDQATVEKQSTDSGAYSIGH
In short: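 Mouse trigeminal sensory neurons were recorded by whole-cell patch clamp. Test compound (0.001–10 μM) was applied before 10 μM α,β-meATP, and inhibition of the agonist-evoked P2X3 current was measured. IC50 was taken from concentration–inhibition curves. N = 5–6 cells.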

[4] = molecular target: T4, P2X purinoceptor 2 (Homo sapiens) (UniProt Q9UBL9); assay: Antagonist activity at human P2X2R transfected in human 1321N1 cells assessed as inhibition of ATP-induced calcium influx relative to control; format: cell-based; conditions: concentration not given here; in short: as §1
T4 sequence (whole entry): T1 sequence (Q9UBL9 whole entry)

[5] = molecular target: T5, P2X purinoceptor 7 (Homo sapiens) (UniProt Q99572); assay: Antagonist activity at human P2X7R transfected in human 1321N1 cells assessed as inhibition of Bz-ATP-induced calcium influx relative to control; format: cell-based; conditions: concentration not given here
T5 sequence (whole entry): T2 sequence (Q99572 whole entry)

[6] = molecular target: T6, P2X purinoceptor 4 (Homo sapiens, UniProt Q99571); assay: Antagonist activity at human P2X4R transfected in human 1321N1 cells assessed as inhibition of ATP-induced calcium influx; format: cell-based; in short: as §1
T6 sequence (Q99571 whole entry): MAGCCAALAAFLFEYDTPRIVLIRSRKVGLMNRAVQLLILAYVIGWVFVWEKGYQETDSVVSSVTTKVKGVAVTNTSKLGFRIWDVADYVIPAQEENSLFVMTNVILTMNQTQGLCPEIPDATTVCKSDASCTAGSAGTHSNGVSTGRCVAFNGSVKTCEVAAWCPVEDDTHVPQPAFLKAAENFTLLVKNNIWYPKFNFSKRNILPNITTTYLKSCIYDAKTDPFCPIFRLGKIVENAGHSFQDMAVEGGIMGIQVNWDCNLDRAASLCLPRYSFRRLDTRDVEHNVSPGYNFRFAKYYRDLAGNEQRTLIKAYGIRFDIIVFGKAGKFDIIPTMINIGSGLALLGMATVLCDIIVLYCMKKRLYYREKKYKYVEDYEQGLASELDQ

[7] = molecular target: T7, P2X purinoceptor 3 (Homo sapiens, UniProt P56373); assay: Antagonist activity at human P2X3R transfected in human 1321N1 cells assessed as inhibition of ATP-induced calcium influx; format: cell-based; in short: as §1
T7 sequence (P56373 whole entry): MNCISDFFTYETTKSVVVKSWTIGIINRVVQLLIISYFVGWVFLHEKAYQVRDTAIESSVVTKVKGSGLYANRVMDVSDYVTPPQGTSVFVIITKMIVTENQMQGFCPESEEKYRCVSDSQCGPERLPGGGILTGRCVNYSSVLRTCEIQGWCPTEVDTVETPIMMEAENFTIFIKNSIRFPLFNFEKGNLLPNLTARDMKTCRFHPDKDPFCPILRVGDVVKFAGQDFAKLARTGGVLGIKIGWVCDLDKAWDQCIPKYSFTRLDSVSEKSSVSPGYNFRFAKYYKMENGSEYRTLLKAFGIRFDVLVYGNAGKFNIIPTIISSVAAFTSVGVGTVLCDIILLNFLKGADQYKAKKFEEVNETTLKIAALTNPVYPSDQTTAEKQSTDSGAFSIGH

[8] = molecular target: T8, P2X purinoceptor 3 (Mus musculus) (UniProt Q3UR32); assay: Agonist activity at P2X3R in mouse TG sensory neurons assessed as induction of channel current at 10 uM at -65 mV holding potential by whole cell voltage clamp method relative to alpha,beta-meATP
T8 sequence (whole entry): T3 sequence (Q3UR32 whole entry)

| pIC50 [1] | pIC50 [2] | pIC50 [3] | inhibition [4] [%] | inhibition [5] [%] | pIC50 [6] | pIC50 [7] | Activity [8] | SMILES |
| --- | --- | --- | --- | --- | --- | --- | --- | --- |
| < 4.00 | < 4.00 | < 6.00 | 36 | 21 | < 4.00 | < 4.00 | inactive | Nc1ncnc2c1ncn2[C@@H]1O[C@H](COP(=O)(O)OP(=O)(O)OP(=O)(O)O)[C@H]2OCO[C@H]21 |
| < 4.00 | < 4.00 | 7.62 | 6 | 5 | 4.32 | 5.39 | inactive | CC1(C)O[C@@H]2[C@H](O1)[C@@H](COP(=O)(O)OP(=O)(O)OP(=O)(O)O)O[C@H]2n1cnc2c(N)ncnc21 |
| < 4.00 | < 4.00 | 6.90 | 9 | -1 | < 4.00 | 4.76 | inactive | Nc1ncnc2c1ncn2[C@@H]1O[C@H](COP(=O)(O)CP(=O)(O)OP(=O)(O)O)[C@H]2OC3(CCCCC3)O[C@H]21 |

Source: ChEMBL document CHEMBL4433213, “Investigation on 2',3'-O-Substituted ATP Derivatives and Analogs as Novel P2X3 Receptor Antagonists” (ACS Med Chem Lett, 2019)
